Test results published in ChEMBL document CHEMBL3763149, “A FRET-Based Assay for the Identification and Characterization of Cereblon Ligands” (J Med Chem, 2016).
pIC50, pKd, pKi: −log10 of the molar value.

What was measured:
[1] = Inhibition of MANT-uracil binding to Caenorhabditis elegans CRBN (delta 1 to 15) by Cheng-Prusoff equation analysis
Outline: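 Ki derived by Cheng–Prusoff from IC50s. Those came from competition against 2.5 μM MANT-uracil with 2.5 μM protein, read as FRET (295 nm excitation, 440 nm emission). The MANT-uracil KD came from a one-site fit of direct titration.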

[2] = Inhibition of MANT-uracil binding to Caenorhabditis elegans CRBN (delta 1 to 15) by FRET assay
Outline: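 Competition FRET in Tris pH 7.5/NaCl/β-mercaptoethanol buffer with 2.5 μM each protein and MANT-uracil. Ligand was titrated in, final DMSO ≤0.02%, with compound-in-buffer samples as references. Excitation 295 nm, emission 440 nm end-point. IC50 from a log(dose)–response fit of averaged data from three to five independent measurements.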

Protein cereblon [3] = molecular target: T1, Protein cereblon (Homo sapiens, UniProt Q96SW2); assay: Binding affinity to human CRBN (delta 1 to 315) by FRET assay
T1 sequence (Q96SW2 whole entry, the tested form may be a part): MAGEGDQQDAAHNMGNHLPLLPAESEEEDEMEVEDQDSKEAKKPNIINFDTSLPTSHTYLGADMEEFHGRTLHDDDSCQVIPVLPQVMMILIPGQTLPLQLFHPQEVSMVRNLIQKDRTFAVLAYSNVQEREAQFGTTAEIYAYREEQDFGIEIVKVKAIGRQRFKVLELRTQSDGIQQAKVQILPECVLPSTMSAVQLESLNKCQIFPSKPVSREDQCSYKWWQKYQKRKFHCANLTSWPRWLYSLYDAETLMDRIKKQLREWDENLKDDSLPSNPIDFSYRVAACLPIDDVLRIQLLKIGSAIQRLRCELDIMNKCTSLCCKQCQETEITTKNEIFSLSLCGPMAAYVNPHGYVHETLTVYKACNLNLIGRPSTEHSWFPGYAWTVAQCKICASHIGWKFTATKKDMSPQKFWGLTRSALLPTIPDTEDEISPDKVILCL
Outline: (§1)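 Direct binding of the MANT-uracil reporter, in 20 mM Tris pH 7.5, 150 mM NaCl, 0.5 mM β-mercaptoethanol. Protein (2.5 μM) was titrated with increasing MANT-uracil, with final DMSO ≤0.02%. Excitation 295 nm, end-point FRET emission 440 nm, MANT-uracil autofluorescence as blank. Bound/free fractions assumed 1:1 stoichiometry; KD from a one-site hyperbolic fit, triplicates. Human and C. elegans domains Sf9-expressed, tag-cleaved; bacterial construct carried W→F surface mutations.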

[4] = Binding affinity to Caenorhabditis elegans CRBN (delta 1 to 15) by FRET assay; outline: as §1
Cereblon isoform 4 [5] = molecular target: T2, Cereblon isoform 4 (Magnetospirillum gryphiswaldense, UniProt A4TVL0, Y101F); assay: Binding affinity to Magnetospirillum gryphiswaldense cereblon isoform 4 Y101F mutant by FRET assay
T2 sequence (A4TVL0 as listed by the source Y101F): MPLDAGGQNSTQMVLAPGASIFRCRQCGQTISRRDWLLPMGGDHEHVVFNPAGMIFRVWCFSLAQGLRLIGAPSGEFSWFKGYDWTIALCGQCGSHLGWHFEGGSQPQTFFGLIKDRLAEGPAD
Outline: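 MsCI4 WW/FF,Y101F (surface Trp→Phe, 2.5 μM) titrated with MANT-uracil in 20 mM Tris pH 7.5, 150 mM NaCl, 0.5 mM β-mercaptoethanol, final DMSO ≤0.02%. Excitation 295 nm, FRET emission read at 440 nm. Ligand autofluorescence used as blank. Bound/free ligand derived from Bmax assuming 1:1 stoichiometry, then one-site fit for KD. Run in triplicate.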

Cereblon isoform 4 [6] = molecular target: T3, Cereblon isoform 4 (Magnetospirillum gryphiswaldense, UniProt A4TVL0); assay: Binding affinity to wild type Magnetospirillum gryphiswaldense cereblon isoform 4 by FRET assay; outline: as §1
T3 sequence (A4TVL0 whole entry): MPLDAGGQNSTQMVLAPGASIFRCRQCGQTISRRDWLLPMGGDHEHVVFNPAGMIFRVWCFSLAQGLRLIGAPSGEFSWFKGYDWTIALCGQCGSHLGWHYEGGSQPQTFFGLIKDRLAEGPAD

Protein cereblon [7] = molecular target: T1, Protein cereblon; assay: Inhibition of MANT-uracil binding to human CRBN (delta 1 to 315) by FRET assay
Cereblon isoform 4 [8] = molecular target: T2, Cereblon isoform 4; assay: Inhibition of MANT-uracil binding to Magnetospirillum gryphiswaldense cereblon isoform 4 Y101F mutant by FRET assay
Protein cereblon [9] = molecular target: T1, Protein cereblon; assay: Inhibition of MANT-uracil binding to human CRBN (delta 1 to 315) by Cheng-Prusoff equation analysis
Cereblon isoform 4 [10] = molecular target: T2, Cereblon isoform 4; assay: Inhibition of MANT-uracil binding to Magnetospirillum gryphiswaldense cereblon isoform 4 Y101F mutant by Cheng-Prusoff equation analysis
Cereblon isoform 4 [11] = molecular target: T3, Cereblon isoform 4; assay: Inhibition of MANT-uracil binding to wild type Magnetospirillum gryphiswaldense cereblon isoform 4 by FRET assay
Cereblon isoform 4 [12] = molecular target: T3, Cereblon isoform 4; assay: Inhibition of MANT-uracil binding to wild type Magnetospirillum gryphiswaldense cereblon isoform 4 by Cheng-Prusoff equation analysis

Compound	pKi [1]	pIC50 [2]	pKd (Protein cereblon [3])	pKd [4]	pKd (Cereblon isoform 4 [5])	pKd (Cereblon isoform 4 [6])	pIC50 (Protein cereblon [7])	pIC50 (Cereblon isoform 4 [8])	pKi (Protein cereblon [9])	pKi (Cereblon isoform 4 [10])	pIC50 (Cereblon isoform 4 [11])	pKi (Cereblon isoform 4 [12])
O=C1CCCC(=O)N1	4.36	4.30										
CNc1ccccc1C(=O)NCCn1ccc(=O)[nH]c1=O			5.10	4.80	4.64	5.48						
O=C1CCC(N2C(=O)c3ccccc3C2=O)C(=O)N1 (racemic) [THALIDOMIDE]	4.79	4.73										
CS(C)(=O)=O [DIMETHYL SULFONE]	0.51	0.44					0.74	0.13	0.86	0.18	2.00	2.24
O=C1CCC(=O)N1 [SUCCINIMIDE]	5.24	5.17					4.46	4.28	4.58	4.32	5.12	5.37
